ChEMBL document CHEMBL1221376, “Identification and optimization of novel 2-(4-oxo-2-aryl-quinazolin-3(4H)-yl)acetamide vasopressin V3 (V1b) receptor antagonists” (Bioorg Med Chem Lett, 2010)

The molecules below were run against T1, Vasopressin V1b receptor (Rattus norvegicus, UniProt P48974) (assay: Displacement of [3H]AVP from rat vasopressin V3 receptor).
T1 sequence (P48974 whole entry): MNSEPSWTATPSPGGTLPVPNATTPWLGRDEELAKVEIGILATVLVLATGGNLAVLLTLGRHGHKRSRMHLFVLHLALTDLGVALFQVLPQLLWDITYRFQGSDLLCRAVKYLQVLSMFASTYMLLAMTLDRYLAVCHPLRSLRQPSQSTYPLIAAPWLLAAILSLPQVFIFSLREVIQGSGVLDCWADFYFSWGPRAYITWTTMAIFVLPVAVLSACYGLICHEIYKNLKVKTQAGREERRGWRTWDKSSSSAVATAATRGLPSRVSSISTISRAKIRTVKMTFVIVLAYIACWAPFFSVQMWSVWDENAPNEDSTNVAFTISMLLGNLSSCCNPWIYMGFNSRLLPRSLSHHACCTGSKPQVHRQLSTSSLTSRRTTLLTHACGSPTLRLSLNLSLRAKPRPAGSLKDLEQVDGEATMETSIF

SMILES	IC50 [µM]
O=C(Cn1c(-c2ccccc2)nc2ccc(OCCCN3CCOCC3)cc2c1=O)NCC1CC1	0.21

The molecules below were run against T2, Vasopressin V1b receptor (Homo sapiens, UniProt P47901) (assay: Displacement of [3H]AVP from human vasopresin3 receptor expressed in CHO cells).
T2 sequence (P47901 whole entry): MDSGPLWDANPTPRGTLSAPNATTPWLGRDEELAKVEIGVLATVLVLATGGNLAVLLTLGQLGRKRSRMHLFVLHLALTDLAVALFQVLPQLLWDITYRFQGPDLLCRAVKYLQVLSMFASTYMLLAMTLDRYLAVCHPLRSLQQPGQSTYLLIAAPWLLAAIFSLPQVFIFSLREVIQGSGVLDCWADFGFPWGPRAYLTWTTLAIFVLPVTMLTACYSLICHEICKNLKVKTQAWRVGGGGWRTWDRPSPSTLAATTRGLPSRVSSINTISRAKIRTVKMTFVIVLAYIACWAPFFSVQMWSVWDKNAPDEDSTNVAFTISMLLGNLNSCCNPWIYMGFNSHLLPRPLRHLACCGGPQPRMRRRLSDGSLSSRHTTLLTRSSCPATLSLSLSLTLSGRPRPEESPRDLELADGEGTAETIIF
Assay type: cell-based
Summary of the method: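 Whole-cell binding on CHO cells stably expressing human V3 (V1b) receptor, grown at 37 °C with 5% CO2. Cells seeded at 30,000 per well, cultured overnight at 37 °C, then washed twice with PBS. Serially diluted compounds plus 5 nM [3H]-AVP (final) in PBS with 10 mM MgCl2, 0.1% BSA and 1% DMSO, 30 min at room temperature. Washed, air dried, scintillation counted.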

SMILES	IC50 [µM]
O=C(Cn1c(-c2ccccc2)nc2ccc(OCCCN3CCCC3)cc2c1=O)NCC1CC1	1.8
O=C(Cn1c(-c2ccccc2)nc2ccc(OCCCN3CCC(O)CC3)cc2c1=O)NCC1CC1	1.1
O=C(CCc1ccc(O)cc1)NCCOc1ccc2nc(-c3ccccc3)n(CC(=O)NCC3CC3)c(=O)c2c1	> 100
CC(C)C[C@@H](COc1ccc2nc(-c3ccccc3)n(CC(=O)NCC3CC3)c(=O)c2c1)NC(=O)CN	5.1
CN1CCN(CCOc2ccc3nc(-c4ccccc4)n(CC(=O)NCC4CC4)c(=O)c3c2)CC1	22
O=C(Cn1c(-c2ccccc2)nc2ccc(OCCCN3CCNCC3)cc2c1=O)NCC1CC1	25.8
NCCCOc1ccc2nc(-c3ccccc3)n(CC(=O)NCC3CC3)c(=O)c2c1	3.6
COC1CCN(CCCOc2ccc3nc(-c4ccccc4)n(CC(=O)NCC4CC4)c(=O)c3c2)CC1	0.71
NCC(=O)NCCOc1ccc2nc(-c3ccccc3)n(CC(=O)NCC3CC3)c(=O)c2c1	30.5
CN1CCN(CCCOc2ccc3nc(-c4ccccc4)n(CC(=O)NCC4CC4)c(=O)c3c2)CC1	1.7
O=C(Cn1c(-c2ccccc2)nc2ccc(O)cc2c1=O)NCC1CC1	> 100
CNCCCOc1ccc2nc(-c3ccccc3)n(CC(=O)NCC3CC3)c(=O)c2c1	7.6
NCCCCOc1ccc2nc(-c3ccccc3)n(CC(=O)NCC3CC3)c(=O)c2c1	> 30
CN1CCN(CCCCOc2ccc3nc(-c4ccccc4)n(CC(=O)NCC4CC4)c(=O)c3c2)CC1	4.8
CC(C)C[C@H](N)COc1ccc2nc(-c3ccccc3)n(CC(=O)NCC3CC3)c(=O)c2c1	2.1
NCCOc1ccc2nc(-c3ccccc3)n(CC(=O)NCC3CC3)c(=O)c2c1	4
O=C(Cn1c(-c2ccccc2)nc2ccc(OCCCN3CCCCCC3)cc2c1=O)NCC1CC1	0.34
CC(C)C[C@@H](COc1ccc2nc(-c3ccccc3)n(CC(=O)NCC3CC3)c(=O)c2c1)NC(=O)[C@@H](N)Cc1ccc(O)cc1	0.2
NCCCCCOc1ccc2nc(-c3ccccc3)n(CC(=O)NCC3CC3)c(=O)c2c1	> 30
O=C(Cn1c(-c2ccccc2)nc2ccc(OCCCN3CCCCC3)cc2c1=O)NCC1CC1	0.31
O=C(Cn1c(-c2ccccc2)nc2ccc(OCCCN3CCOCC3)cc2c1=O)NCC1CC1	0.12
CCN(CC)CCCOc1ccc2nc(-c3ccccc3)n(CC(=O)NCC3CC3)c(=O)c2c1	3.8
NCCCCCCOc1ccc2nc(-c3ccccc3)n(CC(=O)NCC3CC3)c(=O)c2c1	> 100

What follows are molecules tested against T3, Oxytocin receptor (Homo sapiens, UniProt P30559) (assay: Displacement of [3H]oxytocin from human oxytocin receptor).
T3 sequence (P30559 whole entry): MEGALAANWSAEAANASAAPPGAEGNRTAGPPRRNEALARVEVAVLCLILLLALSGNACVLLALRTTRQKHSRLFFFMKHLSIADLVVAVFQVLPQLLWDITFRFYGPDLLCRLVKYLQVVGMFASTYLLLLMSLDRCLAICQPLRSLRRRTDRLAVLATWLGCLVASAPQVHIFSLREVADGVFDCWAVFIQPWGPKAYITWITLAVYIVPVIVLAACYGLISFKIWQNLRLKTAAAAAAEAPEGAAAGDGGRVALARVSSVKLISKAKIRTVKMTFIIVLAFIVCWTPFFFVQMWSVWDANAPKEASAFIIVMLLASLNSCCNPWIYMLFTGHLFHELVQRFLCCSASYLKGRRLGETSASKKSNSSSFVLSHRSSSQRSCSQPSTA

SMILES	IC50 [µM]
O=C(Cn1c(-c2ccccc2)nc2ccc(OCCCN3CCOCC3)cc2c1=O)NCC1CC1	> 100

Each molecule was assayed against Vasopressin V1a receptor (Homo sapiens) (UniProt P37288) (assay: Displacement of [3H]AVP from human vasopressin V1a receptor at 5 uM).
Vasopressin V1a receptor (Homo sapiens), sequence (P37288 whole entry, looked up): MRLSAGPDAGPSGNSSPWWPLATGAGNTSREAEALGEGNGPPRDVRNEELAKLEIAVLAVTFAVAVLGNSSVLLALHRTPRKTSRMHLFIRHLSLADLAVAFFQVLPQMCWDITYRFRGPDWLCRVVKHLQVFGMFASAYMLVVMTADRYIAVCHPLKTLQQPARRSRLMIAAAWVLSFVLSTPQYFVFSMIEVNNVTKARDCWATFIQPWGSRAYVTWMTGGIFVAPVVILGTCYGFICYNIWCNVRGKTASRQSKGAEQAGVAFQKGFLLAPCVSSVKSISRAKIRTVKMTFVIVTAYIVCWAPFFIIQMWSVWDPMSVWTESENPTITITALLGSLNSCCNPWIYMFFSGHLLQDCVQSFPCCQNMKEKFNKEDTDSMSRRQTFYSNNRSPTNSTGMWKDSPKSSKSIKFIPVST
Summary of the method: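 Membrane binding using membranes from CHO cells stably expressing human V1a receptor, with 5 nM [3H]-AVP (final) and test compound in 50 mM Tris–HCl pH 7.4, 5 mM MgCl2, 1 mg/mL BSA and 0.5% DMSO. Incubated 60 min at room temperature, then rapid filtration over polyethylenimine-soaked GF/B filters. Filters washed with ice-cold Tris–HCl, dried 30 min at 55 °C, scintillation counted.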

SMILES	inhibition [%]
O=C(Cn1c(-c2ccccc2)nc2ccc(OCCCN3CCOCC3)cc2c1=O)NCC1CC1	6

The molecules below were run against Vasopressin V2 receptor (Homo sapiens, UniProt P30518) (assay: Displacement of [3H]AVP from human vasopressin V2 receptor).
Vasopressin V2 receptor, sequence (P30518 whole entry): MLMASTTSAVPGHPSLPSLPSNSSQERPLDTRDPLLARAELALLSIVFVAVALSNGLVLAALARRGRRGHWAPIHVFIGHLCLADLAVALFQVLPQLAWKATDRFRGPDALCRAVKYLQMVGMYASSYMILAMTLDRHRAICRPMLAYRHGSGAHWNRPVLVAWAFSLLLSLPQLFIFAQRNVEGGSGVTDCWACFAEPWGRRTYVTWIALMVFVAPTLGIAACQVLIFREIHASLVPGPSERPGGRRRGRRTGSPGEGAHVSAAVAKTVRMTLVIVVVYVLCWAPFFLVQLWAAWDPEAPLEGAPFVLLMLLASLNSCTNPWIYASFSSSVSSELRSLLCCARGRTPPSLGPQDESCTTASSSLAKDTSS

SMILES	IC50 [µM]
O=C(Cn1c(-c2ccccc2)nc2ccc(OCCCN3CCOCC3)cc2c1=O)NCC1CC1	> 100
